Activity, EC50 and Drug uptake data for 16 molecules are collected here from ChEMBL document CHEMBL4732060, “Cytotoxic triterpenoid-safirinium conjugates target the endoplasmic reticulum” (Eur J Med Chem, 2021).

The test system of data set [1] is A-375. As to the kind of experiment: Cytotoxicity against human A-375 cells assessed as reduction in cell viability upto 30 uM measured after 72 hrs by SRB assay. The following applies: dose microM <=30, time 72.0 hrs. Format: functional, cell-based. The method, boiled down: (§1)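 Sulforhodamine B assay on human tumour lines A375 (epithelial melanoma), HT29 (colorectal adenocarcinoma), MCF-7 (breast adenocarcinoma), A2780 (ovarian carcinoma) and FaDu (squamous cell carcinoma). Non-malignant NIH 3T3 (mouse fibroblasts) and HEK293 (human embryonic kidney) cells were also tested. EC50 values are given as mean ± standard mean error.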

Data set [2] concerns A-375. As to the kind of experiment: Cytotoxicity against human A-375 cells assessed as reduction in cell viability measured after 72 hrs by SRB assay. It is filed as functional, cell-based. The following applies: A-375, 72 h.
Data set [3] relates to HT-29. Nature of the data set: Cytotoxicity against human HT-29 cells assessed as reduction in cell viability upto 30 uM measured after 72 hrs by SRB assay. Format: functional, cell-based. To be noted: dose microM <=30, time 72.0 hrs. An outline of the steps:
as §1

Data set [4] concerns HT-29. Nature of the data set: Cytotoxicity against human HT-29 cells assessed as reduction in cell viability measured after 72 hrs by SRB assay. Format: functional, cell-based. To be noted: HT-29, 72 h.
The test system of data set [5] is MCF7. As to the kind of experiment: Cytotoxicity against human MCF7 cells assessed as reduction in cell viability upto 30 uM measured after 72 hrs by SRB assay. Format: functional, cell-based. The following applies: dose microM <=30, time 72.0 hrs. The method, boiled down:
as §1

Data set [6] relates to MCF7. Nature of the data set: Cytotoxicity against human MCF7 cells assessed as reduction in cell viability measured after 72 hrs by SRB assay. To be noted: MCF7, 72 h. Format: functional, cell-based.
Data set [7] relates to A2780. Nature of the data set: Cytotoxicity against human A2780 cells assessed as reduction in cell viability upto 30 uM measured after 72 hrs by SRB assay. It is filed as functional, cell-based. To be noted: dose microM <=30, time 72.0 hrs. The method, boiled down: as §1
The subject of data set [8] is A2780. As to the kind of experiment: Cytotoxicity against human A2780 cells assessed as reduction in cell viability measured after 72 hrs by SRB assay. It is filed as functional, cell-based. The following applies: A2780, 72 h.
Data set [9] has as its system FaDu. As to the kind of experiment: Cytotoxicity against human FaDu cells assessed as reduction in cell viability upto 30 uM measured after 72 hrs by SRB assay. Format: functional, cell-based. To be noted: dose microM <=30, time 72.0 hrs. An outline of the steps:
as §1

Data set [10] has as its system FaDu. Nature of the data set: Cytotoxicity against human FaDu cells assessed as reduction in cell viability measured after 72 hrs by SRB assay. It is filed as functional, cell-based.
Data set [11] relates to NIH3T3. As to the kind of experiment: Cytotoxicity against mouse NIH3T3 cells assessed as reduction in cell viability upto 30 uM measured after 72 hrs by SRB assay. Format: cell-based. To be noted: nih3t3, 72 h. The method, boiled down:
as §1

The test system of data set [12] is NIH3T3. As to the kind of experiment: Cytotoxicity against mouse NIH3T3 cells assessed as reduction in cell viability measured after 72 hrs by SRB assay. To be noted: NIH3T3, 72 h. It is filed as cell-based. The method, boiled down:
as §1

The test system of another data set is HEK293. Nature of the data set: Cytotoxicity against human HEK293 cells assessed as reduction in cell viability upto 30 uM measured after 72 hrs by SRB assay. Format: cell-based. The following applies: hek293, 72 h. An outline of the steps: as §1
Data set [13] can be described thus: Drug uptake in human A-375 cells measured after 24 hrs by fluorescence imaging analysis. Format: ADME, cell-based. The following applies: a-375, 24 h. An outline of the steps: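 Fluorescence imaging of cells after a prolonged 24 h incubation with compound, to judge entry into the cells.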

The structures appear in SMILES notation. pEC50: −log10 of the molar value. Calls of active or inactive are those of the source. The calls are words filed in the database; no cut-off is given here.

`CC1=CC(C)=C(C(=O)[O-])C2=N[N+]3(CCN(C)CC3)CN12`: the result in the data set on A-375 [1], in the data set on HT-29 [3], in the data set on MCF7 [5], with A2780 [7] and in the data set on FaDu [9] was inactive. Besides, the pEC50 in the data set with A-375 [2], with HT-29 [4], with MCF7 [6], in the data set on A2780 [8], with FaDu [10] and with NIH3T3 [12] was less than 4.52 each time. The Activity result with NIH3T3 [11] and in the data set on HEK293 was “Non-Toxic” throughout. Also, the Drug uptake result in data set [13] was “Not Active”.
For the molecule `CCCCCCCCCCCC[N+]1(CCCCCCCCCCCC)CN2C(C)=CC(C)=C(C(=O)[O-])C2=N1`, the outcome in the data set on A-375 [1], in the data set with HT-29 [3], with MCF7 [5], in the data set with A2780 [7] and in the data set with FaDu [9] was inactive. In addition, the negative-log EC50 (pEC50) in the data set with A-375 [2], with HT-29 [4], in the data set on MCF7 [6], in the data set on A2780 [8], with FaDu [10] and in the data set on NIH3T3 [12] was less than 4.52 in each case. The Activity entry with NIH3T3 [11] and in the data set on HEK293 was “Non-Toxic” throughout. Also, the Drug uptake result in [13] was “Not Active”.
Regarding `CC[N+]1(CC)CN2C(=N1)C(C(=O)[O-])=Cc1ccccc12`, in data set [13], the Drug uptake result is reported as “Not Active”.
For the molecule `CC[N+]1(CC)CN2C(=N1)C(C(=O)NCCNC(=O)[C@]13CCC(C)(C)C[C@H]1C1=CC[C@@H]4[C@@]5(C)CC[C@H](OC(C)=O)C(C)(C)[C@@H]5CC[C@@]4(C)[C@]1(C)CC3)=Cc1ccccc12`, the pEC50 in the data set with A-375 [2] was 4.72; in the data set with HT-29 [4], 4.60; in the data set with MCF7 [6], 4.66; with A2780 [8], 4.62; with FaDu [10], 4.57; in the data set on NIH3T3 [12], 4.55.
Consider `CC[N+]1(CC)CN2C(=N1)C(C(=O)NCCNC(=O)[C@]13CC[C@@H](C(C)=O)[C@@H]1C1=CC[C@@H]4[C@@]5(C)CC[C@H](OC(C)=O)C(C)(C)[C@@H]5CC[C@@]4(C)[C@]1(C)CC3)=Cc1ccccc12`, for which the pEC50 in the data set on A-375 [2] is 4.78; in the data set with HT-29 [4], less than 4.52; in the data set on MCF7 [6], 4.80; in the data set on A2780 [8], 4.68; with FaDu [10] it was 4.79; in the data set with NIH3T3 [12] it was 4.67.
Regarding `CC[N+]1(CC)CN2C(=N1)C(C(=O)N1CCN(C(=O)[C@]34CCC(C)(C)C[C@H]3C3=CC[C@@H]5[C@@]6(C)CC[C@H](OC(C)=O)C(C)(C)[C@@H]6CC[C@@]5(C)[C@]3(C)CC4)CC1)=Cc1ccccc12`, the pEC50 in the data set with A-375 [2] is 4.67; in the data set with HT-29 [4], 4.58; with MCF7 [6], 4.70; with A2780 [8] it was 4.67; with FaDu [10] it was 4.74; in the data set with NIH3T3 [12], 4.74.
Consider `CC1=CC(C)=C(C(=O)[O-])C2=N[N+]3(CCCC3)CN12`, for which the result in the data set on A-375 [1], with HT-29 [3], in the data set with MCF7 [5], in the data set on A2780 [7] and in the data set with FaDu [9] was inactive. Moreover, the pEC50 in the data set on A-375 [2], in the data set with HT-29 [4], in the data set with MCF7 [6], in the data set with A2780 [8], in the data set on FaDu [10] and with NIH3T3 [12] was less than 4.52 throughout. Further, the Activity result in the data set on NIH3T3 [11] and in the data set on HEK293 was “Non-Toxic” in each case. In [13], the Drug uptake result is on record as “Not Active”.
With `CC[N+]1(CC)CN2C(=N1)C(C(=O)N1CCN(C(=O)[C@]34CC[C@@H](C)[C@H](C)[C@H]3C3=CC[C@@H]5[C@@]6(C)CC[C@H](OC(C)=O)C(C)(C)[C@@H]6CC[C@@]5(C)[C@]3(C)CC4)CC1)=Cc1ccccc12`, the pEC50 in the data set on A-375 [2] is 4.67; with HT-29 [4], less than 4.52; with MCF7 [6], 4.99; with A2780 [8], 5.05; in the data set with FaDu [10], 4.74; with NIH3T3 [12] it was less than 4.52.
On to `CC1=CC(C)=C(C(=O)[O-])C2=N[N+]3(CCOCC3)CN12`, for which the result in the data set with A-375 [1], with HT-29 [3], with MCF7 [5], in the data set with A2780 [7] and in the data set with FaDu [9] was inactive. In addition, the negative-log EC50 (pEC50) in the data set on A-375 [2], in the data set with HT-29 [4], with MCF7 [6], in the data set with A2780 [8], with FaDu [10] and with NIH3T3 [12] was less than 4.52 each time. Further, the Activity entry with NIH3T3 [11] and in the data set on HEK293 was “Non-Toxic” each time. For the same molecule, the Drug uptake result in data set [13] is given as “Not Active”.
In the case of `CC1=CC(C)=C(C(=O)[O-])C2=N[N+](C)(C)CN12`, the result in the data set with A-375 [1], in the data set on HT-29 [3], in the data set with MCF7 [5], in the data set on A2780 [7] and with FaDu [9] was inactive. Besides, the pEC50 with A-375 [2], in the data set on HT-29 [4], with MCF7 [6], in the data set on A2780 [8], with FaDu [10] and in the data set with NIH3T3 [12] was less than 4.52 throughout. Besides, the Activity result in the data set with NIH3T3 [11] and in the data set with HEK293 was “Non-Toxic” throughout. In addition, the Drug uptake entry in data set [13] was “Not Active”.
On to `C=C(C)[C@@H]1CC[C@]2(C(=O)N3CCN(C(=O)C4=C(C)C=C(C)N5C[N+](CC)(CC)N=C45)CC3)CC[C@]3(C)[C@H](CC[C@@H]4[C@@]5(C)CC[C@H](OC(C)=O)C(C)(C)[C@@H]5CC[C@]43C)[C@@H]12`, for which the pEC50 in the data set on A-375 [2] is 4.58; in the data set with HT-29 [4] it was less than 4.52; with MCF7 [6] it was 4.58; in the data set on A2780 [8], 4.67; with FaDu [10], less than 4.52; in the data set with NIH3T3 [12], 4.65.
In the case of `CC[N+]1(CC)CN2C(C)=CC(C)=C(C(=O)[O-])C2=N1`, the result with A-375 [1], in the data set on HT-29 [3], with MCF7 [5], with A2780 [7] and with FaDu [9] was inactive. Besides, the pEC50 with A-375 [2], with HT-29 [4], with MCF7 [6], in the data set with A2780 [8], in the data set on FaDu [10] and in the data set on NIH3T3 [12] was less than 4.52 each time. Also, the Activity result in the data set with NIH3T3 [11] and in the data set with HEK293 was “Non-Toxic” in each case. Moreover, in [13], the Drug uptake entry was “Not Active”.
With `COc1cccc2c1C(=O)c1c(O)c3c(c(O)c1C2=O)C[C@@](O)(C(=O)CO)C[C@@H]3O[C@H]1C[C@H](N)[C@H](O)[C@H](C)O1` [DOXORUBICIN], the negative-log EC50 (pEC50) with HT-29 [4] is 6.05; with MCF7 [6], 5.96; in the data set with A2780 [8], 8.00; in the data set with NIH3T3 [12], 6.40.
With `CC1=CC(C)=C(C(=O)[O-])C2=N[N+]3(CCCCC3)CN12`, the result with A-375 [1], in the data set with HT-29 [3], in the data set with MCF7 [5], in the data set with A2780 [7] and in the data set with FaDu [9] was inactive. Moreover, the pEC50 in the data set on A-375 [2], in the data set with HT-29 [4], in the data set with MCF7 [6], in the data set with A2780 [8], with FaDu [10] and in the data set on NIH3T3 [12] was less than 4.52 in each case. The Activity entry with NIH3T3 [11] and in the data set on HEK293 was “Non-Toxic” throughout. In addition, the Drug uptake result in [13] was “Not Active”.
Regarding `CC[N+]1(CC)CN2C(=N1)C(C(=O)N1CCN(C(=O)[C@]34CC[C@@H](C(C)=O)[C@@H]3C3=CC[C@@H]5[C@@]6(C)CC[C@H](OC(C)=O)C(C)(C)[C@@H]6CC[C@@]5(C)[C@]3(C)CC4)CC1)=Cc1ccccc12`, the pEC50 with A-375 [2] is 4.82; with HT-29 [4], 4.65; in the data set on MCF7 [6], 4.88; with A2780 [8], 4.96; in the data set on FaDu [10], 4.88; with NIH3T3 [12], 5.52.
`CC[N+]1(CC)CN2C(=N1)C(C(=O)NCCNC(=O)[C@]13CC[C@@H](C)[C@H](C)[C@H]1C1=CC[C@@H]4[C@@]5(C)CC[C@H](OC(C)=O)C(C)(C)[C@@H]5CC[C@@]4(C)[C@]1(C)CC3)=Cc1ccccc12`: the pEC50 is 4.86 in the data set with A-375 [2]; 4.66 with HT-29 [4]; 4.93 with MCF7 [6]; 4.95 with A2780 [8]; 4.99 in the data set with FaDu [10]; 5.44 in the data set on NIH3T3 [12].
